The list is not random: actives were taken first. Their share in the collection is about 2.6%.
TDP2 absorb = blocks human TDP2 phosphodiesterase activity; 0.34% of 370,000 active; AID 720702; inhibition, % at 12.8 µM; recombinant TDP2, T5PNP hydrolysis, p-nitrophenol absorbance 415 nm;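 active = inhibition above the mean of all tested compounds plus 3 SD, set per campaign, cut at about 25% in these data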
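Evaluation: % inhibition relative to enzyme-containing and enzyme-free wells. Material: recombinant human TDP2. Benchmarks: enzyme-free and DMSO wells. Timing: enzyme reaction with compound for 2 h at 37 °C. Compound dosing: 12.8 µM only. Measured by: p-Nitrophenol epi absorbance. Reagent: T5PNP substrate at 5 mM, a TopII-DNA adduct mimic. Replication: single well per compound.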
PRMT1 inh = blocks human protein arginine methyltransferase 1. Q99873. recombinant PRMT1, activity-based probe fluorescence polarization. inhibition, % at 2.79 µM. 1.3% of 370,000 active. AID 652257;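 active = inhibition above about 21% made by adding two undisclosed values, limit read from the data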
Target sequence (Q99873 whole entry, looked up): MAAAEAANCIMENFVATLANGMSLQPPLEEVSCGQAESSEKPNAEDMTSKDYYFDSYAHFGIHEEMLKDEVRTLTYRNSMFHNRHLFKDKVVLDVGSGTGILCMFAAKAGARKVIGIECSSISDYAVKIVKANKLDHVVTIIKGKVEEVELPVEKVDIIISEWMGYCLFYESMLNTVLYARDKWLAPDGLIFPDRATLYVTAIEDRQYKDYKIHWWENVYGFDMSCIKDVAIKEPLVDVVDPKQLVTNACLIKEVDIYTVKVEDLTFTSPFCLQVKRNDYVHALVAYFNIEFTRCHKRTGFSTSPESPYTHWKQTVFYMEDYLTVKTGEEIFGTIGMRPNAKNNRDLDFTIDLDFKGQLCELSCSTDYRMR
Apaf-1 inh = inhibitors of human Apaf-1 apoptosome; inhibition, % at 20 µM; reconstituted apoptosome caspase-3 activity, DEVD-Rh110 fluorescence; 0.71% of 330,000 active; O14727; active = inhibition of at least 40% at 20 µM
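Material: cell-free apoptosome with Apaf-1, procaspase-3 and caspase-9; Buffer or medium: Hepes pH 7.5 with detergent and BSA; Reagent: cytochrome c trigger plus (Z-DEVD)2-Rh110 caspase-3 substrate; Times: compound with Apaf-1, dATP, procaspase-3 30 min, then 50 min reaction, room temperature; Technique: Rh110 fluorescence intensity.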
PAD4 inh = inhibitors of human PAD4 | recombinant PAD4, RCA probe fluorescence polarization | 0.41% of 330,000 active | Q9UM07 | inhibition, % at 6.36 µM | AID 485272;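 active = percent inhibition above a cutoff equal to the mean of all tested compounds plus 3 SD, cut at about 15% in these data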
GSTO1 counter = blocks human GSTO1 in RBBP9 counter-screen; AID 1974; recombinant GSTO1, activity-based probe fluorescence polarization; inhibition, % at 5.96 µM; P78417; 1.1% of 300,000 active;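 active = inhibition above the campaign mean inhibition plus 3 SD, cut at about 35% in these data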
GSTO1 inh conf = GSTO1 (human) inhibition, confirmation; recombinant GSTO1, probe fluorescence polarization; inhibition, % at 5.96 µM; shares compounds with GSTO1 counter; AID 2176; 54% of 2,400 active;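 active = inhibition above the primary screen's cutoff, its mean inhibition plus 3 SD, cut at about 35% in these data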;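 also: loss of polarization as inhibitors block binding of rhodamine sulfonate ester activity probe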
PAD4 FP conf = confirmation of human PAD4 inhibitors. recombinant PAD4, RCA probe fluorescence polarization. shares compounds with PAD4 inh. inhibition, % at 6.36 µM. 28% of 1,200 active;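 active = mean inhibition across replicates above the hit cutoff set by the earlier primary screen, cut at about 15% in these data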;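 also: inhibitors block active-site labeling by the probe so polarization falls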
Apaf-1 inh conf = confirmation of Apaf-1 inhibitors; reconstituted apoptosome, caspase-3 DEVD-Rh110 fluorescence; inhibition, % at 20 µM; 25% of 1,800 active; shares compounds with Apaf-1 inh;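 active = mean inhibition of at least 40% at 20 µM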
Rh110 interf inh = Rh110 signal interference in Apaf-1 inhibitor counter-screen; shares compounds with Apaf-1 inh; Rh110 fluorescence interference, quenched caspase reaction; activation (fluorescence interference), % at 20 µM; 1,800 tested, under 10 active;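 active = signal rise of 40% or more at 20 µM, treated as a fluorescence artifact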
Apaf1 inh interf = shows fluorescence interference in the Apaf-1 inhibitor assay format | shares compounds with Apaf-1 inh | fluorescence interference counterscreen, Apaf-1 assay format | IC50, µM | 460 tested, under 10 active; call rule not given here
Hits are given with their value; n = inactive; x = no result given.

SMILES	TDP2 absorb	PRMT1 inh	Apaf-1 inh	PAD4 inh	GSTO1 counter	GSTO1 inh conf	PAD4 FP conf	Apaf-1 inh conf	Rh110 interf inh	others
CCCn1ncc(CN2CCCC(C(=O)c3cccc(OC)c3)C2)c1C (stereo not drawn)	n	n	n	n	n	x	x	x	x
CC(C)OC(=O)c1c(N)n(CC2CCCO2)c2nc3ccccc3nc12 (stereo not drawn)	n	n	81.5	n	44.9	n	x	n	n
CCCCn1c(N)c(C(=O)OCC2CCCO2)c2nc3ccccc3nc21 (stereo not drawn)	x	x	n	69.4	81.3	n	n	x	x
CCOC(=O)c1c(NC(=O)c2c(N)n(CCCOC)c3nc4ccccc4nc23)sc2c1CCCC2	n	n	n	n	n	x	x	x	x
CCN(CC)c1ccc(N=Cc2c(O)n(-c3ccccc3)c(=O)[nH]c2=O)cc1	n	24.9	n	18.2	42.3	n	n	x	x
O=c1c2ccccc2nc(SCC2CCCCO2)n1-c1ccccc1 (stereo not drawn)	n	n	n	n	n	x	x	x	x
COCCCNC(=O)c1c(NC(=O)c2ccccc2)n(Cc2ccccc2)c2nc3ccccc3nc12	n	n	n	n	n	x	x	x	x
CC(C)[N+](C)(CCC(C(N)=O)(c1ccccc1)c1ccccc1)C(C)C	n	n	n	n	n	x	x	x	x
CC(C)CCn1c(N)c(C(=O)OCC2CCCO2)c2nc3ccccc3nc21 (stereo not drawn)	n	n	41.3	72.3	88.0	n	n	n	n
c1ccc(CN2Cc3ccccc3-n3nncc3C2)nc1	n	n	x	x	x	x	x	x	x
CCCCCn1c(N)c(C(=O)NCc2cccs2)c2nc3ccccc3nc21	n	n	69.8	65.0	60.1	n	n	40.6	n	Apaf1 inh interf=n
COc1ccc(CCNC(=O)c2c(N)n(CCN3CCOCC3)c3nc4ccccc4nc23)cc1OC	n	n	n	n	n	x	x	x	x
COc1ccc(OC(=O)N(C)C[C@@H]2OCc3cnnn3CCCC(=O)N([C@H](C)CO)C[C@H]2C)cc1	n	n	x	x	x	x	x	x	x
CCCCn1c(N)c(C(=O)NCc2cccs2)c2nc3ccccc3nc21	n	n	85.0	n	60.6	82.5	x	n	n
COC(=O)c1nc(-c2ccc3c(n2)C(=O)C(N)=C(OC)C3=O)c(N)c(-c2ccc(OC)c(OC)c2O)c1C	n	n	88.8	n	78.7	88.1	x	99.6	n	Apaf1 inh interf=n
CCOc1cc2c(cc1OCC)-n1cccc1C(c1cccc(OCC)c1O)NC2 (stereo not drawn)	n	n	n	n	n	x	x	x	x
Nc1cc2nc3ccccc3nc2cc1N	n	n	62.4	n	56.4	41.0	x	51.5	n	Apaf1 inh interf=n
Nc1c(C(=O)NCc2ccco2)c2nc3ccccc3nc2n1Cc1ccc(F)cc1	n	n	89.3	n	71.1	n	x	n	n
CCCCOCCCn1c(N)c(C(=O)OCCOC)c2nc3ccccc3nc21	n	n	65.9	n	37.8	35.4	x	n	n
O=S(=O)(c1cc(Cl)cc(Cl)c1)N1Cc2cc(-c3ccccc3)ccc2-n2nncc2C1	n	n	x	x	x	x	x	x	x
CCOc1ccc(-n2c(O)c(C=Nc3ccc(N(CC)CC)cc3)c(=O)[nH]c2=O)cc1	n	n	n	n	n	x	x	x	x
O=C(c1ccc2nc(-c3ccco3)c(-c3ccco3)nc2c1)N1CCC2(CC1)OCCO2	x	x	56.4	38.1	90.3	n	n	n	n
CCOc1ccccc1-n1c(O)c(C=Nc2ccc(N(CC)CC)cc2)c(=O)[nH]c1=O	n	n	n	37.6	54.1	n	n	x	x
CCCCn1c(=O)c(C(=O)NCc2ccccc2OC)c(O)c2ccccc21	n	n	n	n	n	x	x	x	x
CC(C)[C@H]1C(=O)N2CCC[C@H]2[C@]2(O)O[C@](NC(=O)[C@@H]3C=C4c5cccc6[nH]cc(c56)C[C@H]4N(C)C3)(C(C)C)C(=O)N12	x	x	94.8	28.9	59.0	n	n	x	x

Screening results: PubChem, several laboratories
